# Test results from ChEMBL document CHEMBL4814057, “4-4-(Anilinomethyl)-3-[4-(trifluoromethyl)phenyl]-1H-pyrazol-1-ylbenzoic acid derivatives as potent anti-gram-positive bacterial agents” (Eur J Med Chem, 2021).
# Tested on: Enterococcus faecalis
# Experiment: Antibiofilm activity against Enterococcus faecalis ATCC 29212 assessed as destruction of biofilm formation at 2 times MIC after 24 hrs by crystal violet staining based assay relative to control
# Assay type: functional
# Procedure, shortened: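 Overnight culture brought to 0.5 McFarland in PBS, diluted 1:100 in CAMHB with 1% glucose. Inhibition: cells plus compound (in DMSO) at 2x, 1x, 0.5xMIC, 24 h at 35 °C, triplicate. Destruction: 24 h biofilm grown without drug, washed, fresh medium with compound, further 24 h. Then washed, dried, 0.1% crystal violet, solubilized in 33% acetic acid, OD 620 nm. Controls are DMSO-only and broth-only wells.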
structure (smiles),measurement,value
O=C(O)c1ccc(-n2cc(CNc3cc(F)cc(C(F)(F)F)c3)c(-c3ccc(C(F)(F)F)cc3)n2)cc1,Activity,85%
